Results reported in PMC3986664 (Molecular Metabolism, 2014).
Where a SMILES comes first, the peptide text is derived from it. [ ]: non-standard residue; d: D form. Aib = CC(C)(N)C(=O)O

Experiments:
[1] = Measure of maximum solubility; format: physicochemical; conditions: pH 7.4, 10 mM Tris, 4 °C, 48 h, saturated solution, UV 280 nm, single point
Procedure, shortened: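 Saturated peptide solutions made in 10 mM Tris base, pH adjusted to 7.4, held 48 h at 4 °C and at ambient temperature, then pH re-measured. Serially diluted until no visible precipitate and UV absorbance became linear.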

[2] = Long-term stability study, alkaline RP-HPLC; format: physicochemical

SMILES | Apparent solubility relative to Asp28 [1] | Difference in stability at six months between Asp28 and IUB75 (Δ1) ([2]; Figure 8, trend-line of degradation slopes) | Stability relative to Asp28 ([2]; same pH and ambient temperature, six month study) | Total degradation ([2]; six months, ambient temperature, 1 mg/ml, 20 mM Tris, 0.1% SDS, pH 8.6)
CSCC[C@H](NC(=O)[C@H](CC(C)C)NC(=O)[C@H](Cc1c[nH]c2ccccc12)NC(=O)[C@H](CCC(N)=O)NC(=O)[C@@H](NC(=O)[C@H](Cc1ccccc1)NC(=O)[C@H](CC(=O)O)NC(=O)[C@H](CCC(N)=O)NC(=O)[C@H](C)NC(=O)[C@H](CCCNC(=N)N)NC(=O)[C@H](CCCNC(=N)N)NC(=O)[C@H](CO)NC(=O)[C@H](CC(=O)O)NC(=O)[C@H](CC(C)C)NC(=O)[C@H](Cc1ccc(O)cc1)NC(=O)[C@H](CCCCN)NC(=O)[C@H](CO)NC(=O)[C@H](Cc1ccc(O)cc1)NC(=O)[C@H](CC(=O)O)NC(=O)[C@H](CO)NC(=O)[C@@H](NC(=O)[C@H](Cc1ccccc1)NC(=O)[C@@H](NC(=O)CNC(=O)[C@H](CCC(N)=O)NC(=O)[C@H](CO)NC(=O)[C@@H](N)Cc1c[nH]cn1)[C@@H](C)O)[C@@H](C)O)C(C)C)C(=O)N[C@@H](CC(=O)O)C(=O)N[C@@H](CCC(=O)O)C(=O)O [Asp28,Glu29] | doubling in apparent peptide solubility | – | – | –
CSCC[C@H](NC(=O)[C@H](CC(C)C)NC(=O)[C@H](Cc1c[nH]c2ccccc12)NC(=O)[C@H](CCC(N)=O)NC(=O)[C@@H](NC(=O)[C@H](Cc1ccccc1)NC(=O)[C@H](CC(=O)O)NC(=O)[C@H](CCC(N)=O)NC(=O)[C@H](C)NC(=O)[C@H](CCCNC(=N)N)NC(=O)[C@H](CCCNC(=N)N)NC(=O)C(C)(C)NC(=O)[C@H](CC(=O)O)NC(=O)[C@H](CC(C)C)NC(=O)[C@H](Cc1ccc(O)cc1)NC(=O)[C@H](CCCCN)NC(=O)[C@H](CO)NC(=O)[C@H](Cc1ccc(O)cc1)NC(=O)[C@H](CC(=O)O)NC(=O)[C@H](CO)NC(=O)[C@@H](NC(=O)[C@H](Cc1ccccc1)NC(=O)[C@@H](NC(=O)CNC(=O)[C@H](CCC(N)=O)NC(=O)[C@H](CO)NC(=O)[C@@H](N)Cc1c[nH]cn1)[C@@H](C)O)[C@@H](C)O)C(C)C)C(=O)N[C@@H](CC(=O)O)C(=O)N[C@@H](CCC(=O)O)C(=O)O [IUB75] (H-HSQGTFTSDYSKYLD[Aib]RRAQDFVQWLMDE-OH) | – | 40% | approximately twice as stable | more than 20%
